Hits are enriched below; roughly 2.1% of the tested compounds scored in any of these assays.
MT stabilize HCS: microtubule stabilization, imaging screen. HeLa tubulin immunostaining HCS, 24 h; share of cells brighter than vehicle mean+2SD. % tubulin-high responders, % at 10 µM. 200,000 compounds, 0.83% hits;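 active means plate Z-score above 3 for both tubulin-high and condensed-nucleus cell shares, with cell loss under 80%, at 10 µM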;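 further: anti alpha tubulin signal scored within the nucleus-defined area of each cell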
Autophagy HCS: modulators of autophagy. calls only at 10 µM (by protocol). AID 463193. 190,000 compounds, 0.98% hits. MEF GFP-LC3 puncta imaging; test concentration mostly 10 µM;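 active means percentage of spot-positive cells more than 3 SD above its plate mean, without a fluorescence outlier flag or 80% toxicity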;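 further: spot-positive cell cutoff set from DMSO-treated cells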
bCat nuc transl: alters nuclear translocation of beta-catenin in HeLa cells. immunofluorescence imaging. nuclear translocation activity, % at 5 µM. 190,000 compounds, 0.3% hits;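 active means nuclear translocation activity above 50% at 5 µM, with a well cell count of 50 or more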;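 further: per-cell ratio of nuclear to cytoplasmic median beta-catenin stain intensity; plate controls were DMSO negative control for no effect and GSK-3 inhibitor IX positive control for full effect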
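Read-out: Nuclear/cytoplasmic beta-catenin signal ratio, % activation | Assay system: Human HeLa cell line | Times: 24 h compound exposure at 37°C, 5% CO2 | Signal: Fluorescence imaging of beta-catenin antibody stain plus DAPI | Dosing: 5 µM primary, 0.02–20 µM confirmation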
Hsp70 activator: Hsp70 transcriptional activation, primary screen; HeLa Hsp70 promoter luciferase reporter, luminescence; scaled: vehicle 0, proteasome-inhibitor control 100%; activation, % at 10 µM; 200,000 compounds, 0.04% hits; AID 1203;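 active means activation above the mean across all tested compounds plus 3 SD, cutoff set per campaign, cut at about 5.5% in these data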;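 further: 100% = MG132 at 30 µM as the positive control and 0% = DMSO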
Dynein transport: dynein cargo transport inhibition. z-score, hits read low. 220,000 compounds, 0.47% hits. 3617.4 mouse cells, GR-EGFP nuclear translocation imaging; test concentration mostly 20 µM; stimulated with dexamethasone, 1 µM; hits give low values;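 active means plate z-score of nuclear minus cytoplasmic receptor signal below a set negative limit, without overly bright fluorescence or cell loss, cut at about -3.5 in these data, passing the limit was not always enough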;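 further: z-score of nuclear minus cytoplasmic ring GR-EGFP intensity difference per well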
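Buffer or medium: tet-free medium with charcoal-stripped serum / Also added: dexamethasone agonist, 1.0 µM final, for 30 min / Timing: induction 48 h, compound 1 h, agonist 30 min / Measured by: high-content fluorescence imaging after fixation / Read-out: nuclear-to-cytoplasmic GR-EGFP distribution per well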
* hit, by the source's call; i = inactive; nt = no result shown; + = active, no number.

SMILES	MT stabilize HCS	Autophagy HCS	bCat nuc transl	Hsp70 activator	Dynein transport
CCCCNS(=O)(=O)/C=C/c1ccccc1	2	+	3	0	1.2
CCn1ncc(/C=N\NC(=O)c2cc(-c3ccc(C)cc3C)nc3ccccc23)c1C	44*	i	-3	0	-0.43
CC1=C([N+](=O)[O-])C(c2ccccc2)C2=C(N1)c1ccccc1C2=O (stereo not drawn)	9.9*	+	-2	0	0.73
CC1CCN(CCCNC(=O)c2ccc3c(=O)n(Cc4ccc(Cl)cc4)c(=S)[nH]c3c2)CC1	31	+	3	0	-5.1
N#C/C(=C/c1ccc(-c2ccc(S(N)(=O)=O)cc2)o1)C(=O)Nc1ccccc1	3	i	0	0	-0.15
CCc1ccc(S(=O)(=O)/N=C2/C=C(Sc3ncn[nH]3)C(=O)c3ccccc32)cc1	2	i	-5	0	-6.7*
COc1ccc(C(=O)c2sc3nc(-c4ccccc4)ccc3c2N)cc1OC	2	i	4	0	-1.8
COc1ccc(-c2nc(C(N)=O)c3[nH]c(=O)n(-c4cccc(Cl)c4)c3n2)cc1OC	1	i	nt	0	0.084
COc1ccc(-c2nnc(SCC(=O)Nc3cc(S(=O)(=O)N4CCCCC4)ccc3Cl)n2N)cc1	3	i	2	0	2.3
CCOC(=O)C1=C(N)N(c2cc(S(=O)(=O)N3CCOCC3)ccc2Cl)C(=O)C1	2	i	0	0	-0.49
COc1ccc(/C=N/NC(N)=S)cc1OC(=O)c1ccccc1	38*	i	0	0	0.59
N#Cc1ccc(/C=N/N=C(N)N)cc1	2	i	-3	0	2.4
CCC(C)NC(=S)N(CCc1ccccc1)Cc1cc2cc(OC)c(OC)cc2[nH]c1=O (stereo not drawn)	4	i	0	0	-0.46
COc1ccc2c(c1OC)C(=O)OC2n1c(O)c(N=NC(C)=O)c2ccccc21 (stereo not drawn)	nt	nt	0	nt	-0.76
CCC(C)NC(=O)C(=O)NCc1ccccn1 (stereo not drawn)	3	i	0	0	0.14
COC(=O)c1ccc(Oc2nc(C)cc(Oc3ccccc3)n2)cc1	3	i	-2	0	-0.24
Cc1cc(=O)oc2cc(OCC3CC(c4ccc(Br)cc4)=NO3)ccc12 (stereo not drawn)	20*	i	0	0	0.26
COc1cc(C(=O)N/N=C(\c2ccccc2)c2ccccn2)cc(OC)c1OC	3	i	2	-1	0.81
Cc1ccc2ccc(C(Nc3ccccn3)c3ccccc3)c(O)c2n1 (stereo not drawn)	4	i	0	0	0.54
O=C(NCCCN1CCOCC1)c1cccc(S(=O)(=O)N2CCc3ccccc3C2)c1	63*	i	-2	0	-0.46
CCOc1ncccc1C(=O)OCc1ccc(C(=O)OC)cc1	18*	i	68*	0	-0.17
N#Cc1c(Cl)cccc1N1CCC(C(N)=O)CC1	nt	nt	4	nt	1.3
Nc1nonc1C(=O)NCCNCc1cc(Br)ccc1OCc1ccc(F)cc1	2	+	2	0	-0.16
COc1ccc(NC(=O)C(c2ccccc2)N2CCN(c3ccccn3)CC2)cc1Cl (stereo not drawn)	2	i	-4	0	0.54
Cn1cccc1/C=N/N1CCN(Cc2cccc3ccccc23)CC1	nt	nt	0	nt	0.35
SMILES	MT stabilize HCS	Autophagy HCS	bCat nuc transl	Hsp70 activator	Dynein transport
O=C(CN1C(=O)/C(=C/c2c(F)cccc2Cl)Oc2ccccc21)NCc1ccco1	19*	i	3	0	1
CCOC(=O)N1CCN(c2c(F)cc3[nH]c(=S)[nH]c3c2Br)CC1	47*	+	-1	0	0.44
COc1ccc(C2OCC3(CO2)SC(=O)NC3=O)cc1 (stereo not drawn)	1	i	1	0	-0.88
CCC(=O)n1nc(-c2ccc(Cl)cc2)nc1NCc1ccccc1	8	+	nt	0	1.8
Cn1cccc1/C=C1\CC(C(C)(C)C)C/C(=C\c2cccn2C)C1=O (stereo not drawn)	1	+	-7	0	-0.82
CCCNCC1C(Oc2ccc(Cl)cc2Cl)C(=O)N1c1cccc(C)c1C (stereo not drawn)	3	+	0	0	-0.47
COc1cc(NC(=S)NCCN2CCOCC2)cc(OC)c1	5	+	-1	0	2.2
Cc1cccc(Nc2nc(-c3c(C)nc4ccccn34)cs2)c1	21*	i	38	0	1.4
CCCc1cc(C(=O)N/N=C/c2ccc(C)o2)c2ccccc2n1	44*	i	48	0	-0.049
COc1ccccc1N1CC(C)(C)C(=O)N(C(=O)c2c(F)cccc2Cl)C1=S	nt	nt	0	nt	-0.56
Cn1ncc(C(=O)N=S(C)(=O)c2ccccc2)c1[N+](=O)[O-] (stereo not drawn)	nt	nt	-1	nt	-0.15
CSc1ccccc1NS(=O)(=O)c1ccccc1	3	i	-3	0	0.047
N=c1c(-c2nc3ccccc3[nH]2)cc(C(=O)c2cccs2)nn1-c1ccc(Cl)cc1	4	+	nt	0	0.14
COc1cccc(C(=O)/C=C/Nc2cc(C)ccc2O)c1	2	+	nt	0	-0.25
CC(=O)c1cc(Cl)ccc1OC(=O)c1ccco1	3	i	nt	0	-0.75
CC1=C(O)C(=O)OC1c1c(Cl)cccc1Cl (stereo not drawn)	nt	nt	-1	nt	-0.5
O=C(COc1ccccc1-c1ccccc1)N/N=C/c1ccc2ccccc2c1	5	i	131*	0	0.42
CCN1/C(=C/c2ccc3ccccc3[n+]2CC)C=Cc2ccccc21	4	+	nt	0	2
COC(=O)Cn1c(=O)c(C(=O)CCl)c(N)n(Cc2ccccc2)c1=O	nt	nt	-1	nt	-0.14
Cn1c(CCC(=O)OCC(=O)NCc2ccc3c(c2)OCO3)nc(=O)c2ccccc21	2	i	-4	0	0.79
CCOC(=O)C(C)Oc1cccc2c(=O)n(CC(=O)NCc3ccc4c(c3)OCO4)ccc12 (stereo not drawn)	16*	i	73*	1	0.25
Cc1ccsc1/C=N\NC(=O)c1n[nH]c2c1CCC2	25*	i	27	0	0.24
Cc1noc(C)c1COc1cccc(C(=O)OCC(=O)N2CC(=O)Nc3ccccc32)c1	39*	+	0	0	0.29
COc1ccc2c(c1)c1nc3ccccc3nc1n2Cc1ccc(OC(C)C)c(OC)c1	6	+	1	0	-1.7
CCOc1cc(-c2cc(-c3ccc(C)cc3)nc(N)c2C#N)ccc1O	49*	+	69*	0	-0.6
CCN(CC)c1ccc2cc(-c3nnc(-c4ccncc4)o3)c(=O)oc2c1	3	+	nt	0	0.91

Bioassay records as filed in PubChem.
